Activity calls are given as the source filed them. No cut-off for these calls is given here.
Key:
Histone deacetylase 7 = Histone deacetylase 7 (Homo sapiens, UniProt Q8WUI4); assay: Inhibition of HDAC7 (unknown origin) by FDL assay
Summary of the method: (§1)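 Selectivity testing by FDL assay at concentrations up to 200 µM. SIRT1-2 assays run by an outside contract provider. Values reported as IC50.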

[1] = target: T1, NAD-dependent protein deacylase sirtuin-6 (Homo sapiens, UniProt Q8N6T7); assay: Activation of N-terminal his-tagged human SIRT6 expressed in Escherichia coli M15 [pREP4] assessed as increase in peptide demyristoylation incubated for 120 mins using Ac-EALPKK(Myr)-AMC substrate by FDL assay relative to control
T1 sequence (Q8N6T7 whole entry): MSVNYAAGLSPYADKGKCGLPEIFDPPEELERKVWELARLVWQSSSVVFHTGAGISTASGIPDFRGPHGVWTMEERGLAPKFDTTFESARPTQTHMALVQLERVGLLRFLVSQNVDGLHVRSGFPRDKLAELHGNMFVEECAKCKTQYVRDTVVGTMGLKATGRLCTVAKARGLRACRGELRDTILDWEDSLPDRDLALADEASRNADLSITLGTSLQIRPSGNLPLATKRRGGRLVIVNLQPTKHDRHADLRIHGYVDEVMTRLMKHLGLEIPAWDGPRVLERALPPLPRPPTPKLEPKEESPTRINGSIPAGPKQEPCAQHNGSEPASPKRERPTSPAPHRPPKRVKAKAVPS
Summary of the method: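 Demyristoylation: 1 µM recombinant SIRT6 preincubated with compound for 20 min at 37 °C in 50 mM Tris-HCl pH 8.0, BSA 1 mg/mL, 1 mM DTT, with 10 µM Ac-EALPKK(Myr)-AMC. Fluorescence read. Mean ± s.d., triplicate wells, three independent experiments.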

Homo sapiens = species: Homo sapiens; assay: Selectivity index, ratio of IC50 for SIRT1 (unknown origin) to EC1.5 for N-terminal his-tagged human SIRT6 expressed in Escherichia coli M15 [pREP4]
[2] = target: T1, NAD-dependent protein deacylase sirtuin-6; assay: In-vivo activation of SIRT6 in BALB/c nude mouse xenografted with human PANC1 cells assessed as reduction in Lin28b expression at 150 mg/kg/day, po for 30 days by IHC analysis; format: functional, organism-based; details: PANC-1
Summary of the method: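 Female BALB/c nude mice (6–8 weeks) bearing subcutaneous PANC-1 xenografts (5×10⁶–1×10⁷ cells, right flank), randomised at 130–150 mm³ tumours; oral dosing daily for 30 days versus vehicle (n=6). Tumour tissue stained by immunohistochemistry.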

ASPC1 [3] = assay: Inhibition of colony formation in human AsPC1 cells incubated for 9 to 18 days by crystal violet staining based assay; format: functional, cell-based
Summary of the method: (§2)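 Cells are seeded per well at the line-specific density: BXPC-3 750, PANC-1 500, AsPC-1 2200, MIAPaCa-2 500. Compound at several concentrations is added after 24 h. Incubation runs 9–18 days (BXPC-3 18 days, PANC-1 14 days). Cells are then fixed with 4% paraformaldehyde and stained with crystal violet, and colonies of more than 50 cells are counted.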

Histone deacetylase 8 = Histone deacetylase 8 (Homo sapiens, UniProt Q9BY41); assay: Inhibition of HDAC8 (unknown origin) by FDL assay; summary of the method: as §1
Histone deacetylase 8, sequence (Q9BY41 whole entry): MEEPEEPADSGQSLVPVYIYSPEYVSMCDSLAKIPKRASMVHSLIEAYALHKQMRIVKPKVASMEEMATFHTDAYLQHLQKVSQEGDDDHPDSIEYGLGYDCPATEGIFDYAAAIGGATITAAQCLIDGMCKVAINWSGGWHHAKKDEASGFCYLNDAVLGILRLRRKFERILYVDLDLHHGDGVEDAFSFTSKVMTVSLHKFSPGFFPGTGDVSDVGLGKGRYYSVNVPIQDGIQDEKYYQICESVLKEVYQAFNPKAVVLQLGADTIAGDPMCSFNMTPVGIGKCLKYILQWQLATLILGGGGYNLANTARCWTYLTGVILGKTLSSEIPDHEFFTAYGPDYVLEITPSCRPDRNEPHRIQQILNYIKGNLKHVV

BXPC-3 [4] = assay: Inhibition of cell migration of human BxPC3 cells at 10 umol/L incubated for 24 hrs by inverted microscopy relative to control; format: functional; details: BXPC-3, 24 h
Summary of the method: (§3)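 PDAC cells are grown to a confluent monolayer at 37 °C in 5% CO2. The monolayer is scratched with a 200 μL pipette tip to make a gap of constant width, then washed with PBS. Cells are exposed to a range of compound concentrations. They are imaged by inverted microscope after 24 h. Migrated cells are counted by hand, and inhibition is expressed relative to untreated wells (100%).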

PANC-1 [5] = assay: Induction of cell cycle arrest in human PANC1 cells assessed as increase in accumulation at G2 phase incubated for 48 hrs by propidium iodide staining based flow cytometry; format: functional
Summary of the method: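 PANC-1 and BXPC-3 cells in 6-well plates treated with a concentration series for 48 h. Stained with 50 µg/mL propidium iodide for 30 min in the dark. DNA content analysed by flow cytometry for cell-cycle phase distribution.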

BXPC-3 [6] = assay: Inhibition of colony formation in human BxPC3 cells incubated for 9 to 18 days by crystal violet staining based assay; format: functional, cell-based; summary of the method: as §2
ASPC1 [7] = assay: Antiproliferative activity against human AsPC1 cells assessed as reduction in cell viability incubated for 72 hrs by MTT assay; format: functional, cell-based
Summary of the method: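 PDAC cells grown in DMEM or RPMI1640 with 10% FBS and penicillin/streptomycin at 37 °C, 5% CO2. Plated in triplicate, then treated with a concentration series for 72 h. Viability read by MTT. IC50 calculated from dose-response curves.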

[8] = Cmax in Sprague-Dawley rat at 10 mg/kg, po after 0.083 to 24 hrs by LC-MS/MS analysis; format: ADME, organism-based; set-up: dose 10 mg/kg, route oral; details: in vivo
Summary of the method: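 Male Sprague-Dawley rats, 6-8 weeks old. Dosing solution of 10 (PO) or 2 (IV) mg/mL in 5% DMSO, 10% Solutol and 85% saline, pH 7. Blood taken by cardiac puncture at 0.083–24 h (PO) or 0.25–24 h (IV). Plasma levels measured by LC-MS/MS. Values are mean ± SD, n = 3.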

PANC-1 [9] = assay: Antiproliferative activity against human PANC1 cells at 3.3 to 10 uM incubated for 24 hrs by EdU incorporation assay; format: functional, cell-based
Summary of the method: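 Cells seeded per well at 8000 (BXPC-3) or 4600 (PANC-1), then treated with a concentration series for 24 h. EdU incorporation detected with an EdU-Apollo kit, with Hoechst counterstain. EdU-positive cells counted by high-content imaging across 10 fields.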

[10] = target: NAD-dependent protein deacetylase sirtuin-3, mitochondrial (Homo sapiens, UniProt Q9NTG7); assay: Inhibition of SIRT3 (unknown origin) by FDL assay
NAD-dependent protein deacetylase sirtuin-3, mitochondrial, sequence (Q9NTG7 whole entry): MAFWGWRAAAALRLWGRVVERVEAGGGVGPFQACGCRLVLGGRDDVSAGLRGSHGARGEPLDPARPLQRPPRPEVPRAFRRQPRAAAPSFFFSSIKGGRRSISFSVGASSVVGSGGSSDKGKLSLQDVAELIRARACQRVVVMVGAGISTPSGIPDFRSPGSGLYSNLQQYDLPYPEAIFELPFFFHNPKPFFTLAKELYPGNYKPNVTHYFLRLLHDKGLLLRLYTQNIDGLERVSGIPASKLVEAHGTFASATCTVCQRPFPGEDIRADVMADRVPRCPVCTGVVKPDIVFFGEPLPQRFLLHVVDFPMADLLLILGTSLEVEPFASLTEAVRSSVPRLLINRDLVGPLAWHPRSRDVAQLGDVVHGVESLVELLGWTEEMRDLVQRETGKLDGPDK
Summary of the method: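 SIRT3 and SIRT5 tested by an outsourced FDL fluorogenic deacetylase assay, each from a different contract provider. The IC50 was determined for each enzyme, with concentrations going up to 200 μM.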

PANC-1 [11] = assay: Antitumor activity against human PANC1 cells xenografted in BALB/c nude mouse assessed as inhibition of tumor cell proliferation by measuring reduction in Ki67+ cells at 150 mg/kg/day, po for 30 days by IHC analysis; format: functional, organism-based
Summary of the method: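 PANC-1 subcutaneous xenografts in female BALB/c nude mice dosed orally for 30 days. Tumor tissue taken and stained by immunohistochemistry for Ki-67-positive cells, compared with vehicle.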

Histone deacetylase 5 = Histone deacetylase 5 (Homo sapiens, UniProt Q9UQL6); assay: Inhibition of HDAC5 (unknown origin) by FDL assay; summary of the method: as §1
Histone deacetylase 5, sequence (Q9UQL6 whole entry): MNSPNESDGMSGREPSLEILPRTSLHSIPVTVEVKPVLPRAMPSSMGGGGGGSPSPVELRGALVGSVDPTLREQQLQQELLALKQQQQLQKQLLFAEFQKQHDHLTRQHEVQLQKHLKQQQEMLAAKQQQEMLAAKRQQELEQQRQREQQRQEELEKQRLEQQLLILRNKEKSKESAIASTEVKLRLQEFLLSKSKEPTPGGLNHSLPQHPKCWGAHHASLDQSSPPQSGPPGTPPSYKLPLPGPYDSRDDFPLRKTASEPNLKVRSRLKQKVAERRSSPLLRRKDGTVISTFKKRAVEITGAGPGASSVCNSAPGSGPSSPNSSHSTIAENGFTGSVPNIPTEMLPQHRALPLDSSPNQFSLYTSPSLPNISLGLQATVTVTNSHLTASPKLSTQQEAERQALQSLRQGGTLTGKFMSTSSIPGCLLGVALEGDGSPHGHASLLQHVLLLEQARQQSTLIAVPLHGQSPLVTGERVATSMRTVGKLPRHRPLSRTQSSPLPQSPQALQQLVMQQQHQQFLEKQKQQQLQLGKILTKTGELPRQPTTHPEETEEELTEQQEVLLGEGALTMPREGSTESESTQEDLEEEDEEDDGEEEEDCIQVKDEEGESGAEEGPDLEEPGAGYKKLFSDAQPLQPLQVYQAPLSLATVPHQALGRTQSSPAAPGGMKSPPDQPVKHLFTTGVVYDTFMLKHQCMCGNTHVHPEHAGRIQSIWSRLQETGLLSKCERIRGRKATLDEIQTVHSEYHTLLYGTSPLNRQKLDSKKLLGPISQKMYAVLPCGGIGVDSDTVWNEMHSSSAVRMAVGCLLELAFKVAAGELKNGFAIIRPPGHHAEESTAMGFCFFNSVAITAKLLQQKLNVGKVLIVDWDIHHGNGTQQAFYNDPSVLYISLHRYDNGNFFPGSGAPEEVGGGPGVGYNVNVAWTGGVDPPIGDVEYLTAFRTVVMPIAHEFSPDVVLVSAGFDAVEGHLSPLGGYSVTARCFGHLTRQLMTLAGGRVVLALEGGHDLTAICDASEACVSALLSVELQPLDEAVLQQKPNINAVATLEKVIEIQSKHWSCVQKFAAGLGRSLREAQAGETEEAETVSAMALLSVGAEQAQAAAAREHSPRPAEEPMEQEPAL

BXPC-3 [12] = assay: Induction of apoptosis in human BxPC3 cells incubated for 48 hrs by propidium iodide and Annexin V-FITC staining based flow cytometry; format: functional, cell-based
Summary of the method: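 PANC-1 and BXPC-3 cells seeded in 6-well plates and treated with a concentration series for 48 h. Stained with Annexin V-FITC and propidium iodide for 10 min in the dark. Annexin V+ populations measured by flow cytometry.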

[13] = target: T1, NAD-dependent protein deacylase sirtuin-6; assay: […] in human PANC1 cells assessed as reduction in H3K9ac levels incubated for 72 hrs by Western blot analysis; format: cell-based; details: PANC-1
Summary of the method: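 Cells incubated 72 h with various compound concentrations; whole-cell RIPA lysates with protease inhibitors, BCA-normalised, separated on 12% SDS-PAGE, transferred to PVDF, blocked in 5% milk or BSA. Probed 10 h at 4 °C with antibodies to SIRT6, acetyl-H3K9/K18/K56, total H3, Lin28b, Myc, IGF2BP3, β-actin; HRP secondary, chemiluminescent detection.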

ASPC1 [14] = assay: Inhibition of cell migration of human AsPC1 cells at 10 umol/L incubated for 24 hrs by inverted microscopy relative to control; format: functional; details: ASPC1, 24 h; summary of the method: as §3

Histone deacetylase 7, sequence (Q8WUI4 whole entry): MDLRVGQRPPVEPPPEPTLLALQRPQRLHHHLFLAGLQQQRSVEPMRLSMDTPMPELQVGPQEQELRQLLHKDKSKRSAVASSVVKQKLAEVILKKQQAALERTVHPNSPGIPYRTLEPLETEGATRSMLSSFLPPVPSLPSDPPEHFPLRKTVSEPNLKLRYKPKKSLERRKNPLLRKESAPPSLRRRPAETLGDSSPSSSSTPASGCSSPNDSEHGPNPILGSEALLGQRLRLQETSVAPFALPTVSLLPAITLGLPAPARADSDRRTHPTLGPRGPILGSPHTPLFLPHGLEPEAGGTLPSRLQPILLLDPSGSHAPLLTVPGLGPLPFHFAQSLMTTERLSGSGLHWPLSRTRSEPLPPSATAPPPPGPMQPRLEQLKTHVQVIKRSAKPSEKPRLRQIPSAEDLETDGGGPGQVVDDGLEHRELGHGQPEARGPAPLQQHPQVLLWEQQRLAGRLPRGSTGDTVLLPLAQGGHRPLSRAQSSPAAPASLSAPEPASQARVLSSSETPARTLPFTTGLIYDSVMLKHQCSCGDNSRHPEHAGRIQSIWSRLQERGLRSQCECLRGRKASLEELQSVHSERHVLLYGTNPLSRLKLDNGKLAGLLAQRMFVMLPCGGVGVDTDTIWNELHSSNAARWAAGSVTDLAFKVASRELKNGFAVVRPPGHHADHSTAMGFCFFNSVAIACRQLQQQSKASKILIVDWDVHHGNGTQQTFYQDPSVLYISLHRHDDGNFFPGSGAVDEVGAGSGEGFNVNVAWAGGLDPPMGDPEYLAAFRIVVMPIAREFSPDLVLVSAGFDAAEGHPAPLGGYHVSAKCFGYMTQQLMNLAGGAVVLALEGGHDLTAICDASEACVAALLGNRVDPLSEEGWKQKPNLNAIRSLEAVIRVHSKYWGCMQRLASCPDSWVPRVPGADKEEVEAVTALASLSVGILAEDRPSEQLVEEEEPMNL

Compound: O=C(NC(c1ccccc1)c1ccccc1)c1cc(-c2cc3ccccc3o2)nc2ccccc12
- IC50 (Histone deacetylase 7): > 200 µM
- EC1.5 [1]: 0.58 to 0.72 µM
- EC50 [1]: 8.91 µM
- Ratio (Homo sapiens): 300
- Activity [2]: Active
- inhibition (ASPC1 [3]): Dose-dependent effect
- IC50 (Histone deacetylase 8): > 200 µM
- inhibition at 10 µM (BXPC-3 [4]): 70%
- Activity (PANC-1 [5]): Dose-dependent effect
- inhibition (BXPC-3 [6]): Dose-dependent effect
- Activity (ASPC1 [7]): Dose-dependent effect
- IC50 (ASPC1 [7]; ASPC1, 72 h): 9.66 µM
- Cmax [8]: 98.5 ng/mL
- Activity (PANC-1 [9]): Active
- IC50 [10]: > 200 µM
- Activity (PANC-1 [11]): Active
- IC50 (Histone deacetylase 5): > 200 µM
- Activity (BXPC-3 [12]): Dose-dependent effect
- inhibition [13]: Dose-dependent effect
- inhibition at 10 µM (ASPC1 [14]): 55.4%

— ChEMBL document CHEMBL4622973, “Discovery of Potent Small-Molecule SIRT6 Activators: Structure-Activity Relationship and Anti-Pancreatic Ductal Adenocarcinoma Activity” (J Med Chem, 2020)
